Test results as given in ChEMBL document CHEMBL3870337, “Development of a triazole class of highly potent Porcn inhibitors” (Bioorg Med Chem Lett, 2016).
Activity calls are given as the source filed them. No cut-off for these calls is given here.

Test system: not listed separately
Assay: Half life in mouse plasma at 2 uM in presence of NADPH by LC-MS/MS analysis
Type: ADME, cell-free
Settings: not given

Q: With O=C(CSc1nnc(-c2ccncc2)n1-c1ccccc1)Nc1ccc(-c2cccnc2)cc1 as the compound, how does the t1/2 read?
A: Its t1/2 is < 0.083 h.

Q: With O=C(Cn1nnc(-c2ccncc2)c1-c1ccccc1)Nc1ccc(-c2ccccc2)cn1 as the compound, how does the t1/2 read?
A: The t1/2 was 2.17 h.

Q: With O=C(Cn1cc(-c2ccncc2)nn1)Nc1ccc(-c2ccccc2)cn1 as the compound, how does the t1/2 read?
A: Its t1/2 is 1.67 h.

Test system: not listed separately
Assay: Stability in mouse plasma at 2 uM in presence of NADPH by LC-MS/MS analysis
Settings: not given

Q: For O=C(Cn1nnc(-c2ccncc2)c1-c1ccccc1)Nc1ccc(-c2ccccc2)cn1, which half-life at 2 µM is on record?
A: The half-life at 2 µM was > 4 h.

Biological target: T1, Protein-serine O-palmitoleoyltransferase porcupine (Homo sapiens) (UniProt Q9H237)
T1 sequence (whole entry): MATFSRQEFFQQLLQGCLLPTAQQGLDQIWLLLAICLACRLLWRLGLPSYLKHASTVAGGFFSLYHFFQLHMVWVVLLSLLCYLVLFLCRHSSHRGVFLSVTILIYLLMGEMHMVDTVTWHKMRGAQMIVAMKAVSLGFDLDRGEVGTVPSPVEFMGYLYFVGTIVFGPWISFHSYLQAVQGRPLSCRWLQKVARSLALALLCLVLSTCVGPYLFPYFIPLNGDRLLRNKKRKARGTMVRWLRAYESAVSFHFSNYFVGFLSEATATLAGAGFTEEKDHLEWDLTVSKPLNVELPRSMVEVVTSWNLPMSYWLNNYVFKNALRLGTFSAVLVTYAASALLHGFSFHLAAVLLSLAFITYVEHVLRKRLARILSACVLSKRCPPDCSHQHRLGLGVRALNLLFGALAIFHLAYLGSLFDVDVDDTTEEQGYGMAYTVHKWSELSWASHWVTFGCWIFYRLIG
Assay: Inhibition of porcupine-mediated phosphorylation of LRP6 in human HeLa cells at 1 uM after 24 hrs by Western blot analysis
Type: cell-based
Settings: not given
Method in brief: (§1)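 HeLa cells, which have high cell-autonomous Wnt signalling, were treated for 24 h with compound, the LGK974 reference or DMSO vehicle. Cell lysates were then analysed by Western blot for phosphorylation of LRP6 and of Dvl2/3, used as biochemical markers of Wnt pathway activity.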

Q: Which inhibition does the source give for O=C(Cn1nnc(-c2ccncc2)c1-c1ccccc1)Nc1ccc(-c2ccccc2)cn1 here?
A: Its inhibition is “Active”.

Biological target: T1, Protein-serine O-palmitoleoyltransferase porcupine (Homo sapiens)
Assay: Inhibition of porcupine-mediated phosphorylation of dishevelled 2/3 in human HeLa cells at 1 uM after 24 hrs by Western blot analysis
Type: cell-based
Settings: not given
Method in brief: as §1

Q: Which inhibition does the source give for O=C(Cn1nnc(-c2ccncc2)c1-c1ccccc1)Nc1ccc(-c2ccccc2)cn1 here?
A: Its inhibition is “Active”.

Biological target: T2, Protein-serine O-palmitoleoyltransferase porcupine (Mus musculus, UniProt Q9JJJ7)
T2 sequence (Q9JJJ7 whole entry): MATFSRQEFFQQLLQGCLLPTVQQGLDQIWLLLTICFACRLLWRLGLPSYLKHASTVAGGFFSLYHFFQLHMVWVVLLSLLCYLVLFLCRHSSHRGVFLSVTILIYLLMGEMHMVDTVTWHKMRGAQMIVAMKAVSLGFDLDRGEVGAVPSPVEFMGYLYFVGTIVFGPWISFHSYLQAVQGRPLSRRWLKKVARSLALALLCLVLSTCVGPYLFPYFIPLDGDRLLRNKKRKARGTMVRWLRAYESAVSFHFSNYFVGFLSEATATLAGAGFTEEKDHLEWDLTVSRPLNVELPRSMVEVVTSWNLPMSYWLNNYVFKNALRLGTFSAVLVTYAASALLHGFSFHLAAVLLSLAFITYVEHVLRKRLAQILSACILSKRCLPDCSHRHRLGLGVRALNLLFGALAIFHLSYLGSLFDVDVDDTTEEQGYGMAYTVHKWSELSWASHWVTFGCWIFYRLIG
Assay: Inhibition of porcupine-mediated Wnt signaling in mouse L-cells after 24 hrs by springerImage-Topflash reporter assay
Settings: not given

Q: With COc1ccc(-c2nnn(CC(=O)Nc3ccc(-c4ccccc4)cn3)c2-c2ccccc2)cc1 as the compound, how does the EC50 read?
A: The EC50 was 18 nM.

Q: Which EC50 does the source give for Cc1cccc(-c2c(-c3ccncc3)nnn2CC(=O)Nc2ccc(-c3ccccc3)cn2)c1 here?
A: The EC50 was 0.4 nM.

Q: Which EC50 does the source give for O=C(Cn1nnc(-c2ccncc2)c1-c1ccc(F)cc1)Nc1ccc(-c2ccccc2)cn1 here?
A: The EC50 was 0.2 nM.

Q: For O=C(Cn1nnc(-c2ccccn2)c1-c1ccccc1)Nc1ccc(-c2ccccc2)cn1, which EC50 is on record?
A: Its EC50 is 2500 nM.

Q: With O=C(Cn1nnc(-c2ccncc2)c1-c1ccc(C(F)(F)F)cc1)Nc1ccc(-c2ccccc2)cn1 as the compound, how does the EC50 read?
A: The EC50 was 0.3 nM.

Q: With O=C(Cn1nnc(-c2ccccc2C(F)(F)F)c1-c1ccccc1)Nc1ccc(-c2ccccc2)cn1 as the compound, how does the EC50 read?
A: The EC50 was 500 nM.

Q: For O=C(Cn1nnc(-c2ccncc2)c1-c1ccccc1)Nc1ccc(-c2ccsc2)cn1, which EC50 is on record?
A: The EC50 was 0.65 nM.

Q: Which EC50 does the source give for O=C(Cn1nnc(-c2ccncc2)c1-c1ccccc1)Nc1ccc(-c2cccnc2)cc1 here?
A: The EC50 was 200 nM.

Q: With O=C(Cn1nnc(-c2ccncc2)c1-c1cccc2ccccc12)Nc1ccc(-c2ccccc2)cn1 as the compound, how does the EC50 read?
A: The EC50 was 6.5 nM.

Q: With Cc1ccccc1-c1c(-c2ccncc2)nnn1CC(=O)Nc1ccc(-c2ccccc2)cn1 as the compound, how does the EC50 read?
A: Its EC50 is 40 nM.

Q: For O=C(Cn1nnc(-c2ccncc2)c1-c1ccccc1)Nc1ccc(N2CCCCC2)cn1, which EC50 is on record?
A: The EC50 was > 1000 nM.

Q: For O=C(Cn1nnc(-c2ccncc2)c1-c1ccccc1)Nc1cccc(-c2ccccc2)c1, which EC50 is on record?
A: The EC50 was 270 nM.

Q: With CCOC(=O)c1ccc(-c2c(-c3ccncc3)nnn2CC(=O)Nc2ccc(-c3ccccc3)cn2)cc1 as the compound, how does the EC50 read?
A: The EC50 was 0.7 nM.

Q: With O=C(Cn1nnc(-c2ccncc2)c1-c1ccccc1)Nc1ccc(-c2cncnc2)cn1 as the compound, how does the EC50 read?
A: Its EC50 is 1.8 nM.

Q: Which EC50 does the source give for CC(C(=O)Nc1ccc(-c2ccccc2)cn1)n1nnc(-c2ccncc2)c1-c1ccccc1 (stereo unspecified) here?
A: The EC50 was 3 nM.

Q: Which EC50 does the source give for N#Cc1ccc(-c2c(-c3ccncc3)nnn2CC(=O)Nc2ccc(-c3ccccc3)cn2)cc1 here?
A: The EC50 was 0.48 nM.

Q: For O=C(Cn1nnc(-c2ccncc2)c1-c1ccccc1)Nc1ccc(-c2cccnc2)cn1, which EC50 is on record?
A: Its EC50 is > 1000 nM.

Q: Which EC50 does the source give for O=C(Cn1nnc(-c2ccncc2)c1-c1ccccc1)Nc1ccc(N2CCCCC2)cc1 here?
A: The EC50 was 8 nM.

Q: For O=C(Cn1nnc(-c2ccnc(C(F)(F)F)c2)c1-c1ccccc1)Nc1ccc(-c2ccccc2)cn1, which EC50 is on record?
A: The EC50 was 0.6 nM.

Q: Which EC50 does the source give for O=C(Cn1nnc(-c2ccccc2)c1-c1ccccc1)Nc1ccc(-c2ccccc2)cn1 here?
A: The EC50 was 400 nM.

Q: For O=C(Cn1nnc(-c2ccncc2)c1-c1ccccc1)Nc1ccc(-c2ccoc2)cn1, which EC50 is on record?
A: The EC50 was 0.6 nM.

Q: Which EC50 does the source give for O=C(Cn1nnc(-c2ccncc2)c1-c1ccccc1)Nc1ncc(-c2ccccc2)cn1 here?
A: The EC50 was 8 nM.

Q: With Cc1cc(-c2nnn(CC(=O)Nc3ccc(-c4ccccc4)cn3)c2-c2ccccc2)ccn1 as the compound, how does the EC50 read?
A: The EC50 was 0.14 nM.

Q: Which EC50 does the source give for COc1ccc(-c2c(-c3ccncc3)nnn2CC(=O)Nc2ccc(-c3ccccc3)cn2)cc1 here?
A: The EC50 was 0.18 nM.

Q: For O=C(Cn1nnc(-c2ccncc2)c1-c1ccccc1)Nc1ncc(-c2ccccc2)s1, which EC50 is on record?
A: Its EC50 is 80000 nM.

Q: With O=C(Cn1cc(-c2ccccc2)nn1)Nc1ccc(-c2ccccc2)cn1 as the compound, how does the EC50 read?
A: The EC50 was > 5000 nM.

Q: With O=C(Cn1nnc(-c2ccnc(F)c2)c1-c1ccccc1)Nc1ccc(-c2ccccc2)cn1 as the compound, how does the EC50 read?
A: The EC50 was 0.13 nM.

Q: With O=C(Cn1nnc(-c2ccncc2)c1-c1ccccc1)Nc1ccc(-c2ccncc2)cc1 as the compound, how does the EC50 read?
A: The EC50 was 7 nM.

Q: For O=C(Cn1nnc(-c2ccncc2)c1-c1ccccc1)Nc1ccc(-c2ccccc2)nc1, which EC50 is on record?
A: Its EC50 is 0.2 nM.

Q: For O=C(Cn1nnc(-c2cccnc2)c1-c1ccccc1)Nc1ccc(-c2ccccc2)cn1, which EC50 is on record?
A: The EC50 was 5 nM.

Q: With O=C(Cn1cc(-c2ccccn2)nn1)Nc1ccc(-c2ccccc2)cn1 as the compound, how does the EC50 read?
A: Its EC50 is > 5000 nM.

Q: With CCC(C(=O)Nc1ccc(-c2ccccc2)cn1)n1nnc(-c2ccncc2)c1-c1ccccc1 (stereo unspecified) as the compound, how does the EC50 read?
A: Its EC50 is 12 nM.

Q: Which EC50 does the source give for COc1ccccc1-c1c(-c2ccncc2)nnn1CC(=O)Nc1ccc(-c2ccccc2)cn1 here?
A: The EC50 was 9 nM.

Q: For O=C(Cn1nnc(-c2ccncc2)c1-c1ccccc1)Nc1ccc(-c2ccco2)cn1, which EC50 is on record?
A: The EC50 was 0.4 nM.

Q: With O=C(Cn1cc(-c2cccnc2)nn1)Nc1ccc(-c2ccccc2)cn1 as the compound, how does the EC50 read?
A: The EC50 was 100 nM.

Q: For O=C(Cn1nnc(-c2ccncc2)c1-c1ccccc1)Nc1ccc(-c2ccccn2)cc1, which EC50 is on record?
A: Its EC50 is 1.8 nM.

Q: With O=C(Cn1nnc(-c2ccncc2)c1-c1ccccc1)Nc1ccc(-c2ccccc2)cn1 as the compound, how does the EC50 read?
A: Its EC50 is 0.08 nM.

Q: For O=C(Cn1cc(-c2ccncc2)nn1)Nc1ccc(-c2ccccc2)cn1, which EC50 is on record?
A: Its EC50 is 9 nM.

Test system: not listed separately
Assay: Half life in ICR/CD-1 mouse liver S9 fraction at 2 uM in presence of NADPH by LC-MS/MS analysis
Type: ADME, subcellular
Settings: s9, 2 µM

Q: Which t1/2 does the source give for O=C(CSc1nnc(-c2ccncc2)n1-c1ccccc1)Nc1ccc(-c2cccnc2)cc1 here?
A: Its t1/2 is 0.25 h.

Q: With O=C(Cn1cc(-c2ccncc2)nn1)Nc1ccc(-c2ccccc2)cn1 as the compound, how does the t1/2 read?
A: Its t1/2 is 3.33 h.
